Measured values gathered from unrelated publications.
Target: Casein kinase II subunit alpha' (CSNK2A2, Homo sapiens, UniProt P19784)

| Structure (SMILES) | effect on | action | method | tested at | endpoint | result |
| --- | --- | --- | --- | --- | --- | --- |
| C#Cc1n[nH]c2c(-c3cn([C@@H](C)c4ccccn4)c(=O)[nH]c3=O)cc(F)cc12 | enzyme activity | inhibitor | – | 0.1 µM | inhibition | 3.3% |
| CN[C@@H]1C[C@H]2O[C@@](C)([C@@H]1OC)n1c3ccccc3c3c4c(c5c6ccccc6n2c5c31)C(=O)NC4 | enzyme activity | inhibitor | – | 0.5 µM | activity vs control | 66.6% |
| Cn1cncc1[C@@](O)(COc1ccc(C#N)cc1-c1ccc(OC(F)(F)F)cc1)c1ccc(C#N)cc1 | cell-free assay | – | competition with immobilised ligand | 1 µM | remaining binding | 100% |
| Nc1ncc(-c2nc(N3CCOCC3)nc(N3CCOCC3)n2)c(C(F)F)n1 | binding | – | competition with immobilised ligand | 10 µM | remaining binding | 69% |
| Cn1cc(-c2cccc(N3CCc4c(sc5c4CC(C)(C)C5)C3=O)c2CO)cc(Nc2ccncn2)c1=O | enzyme activity | inhibitor | – | 1 µM | inhibition | 4% |
| COc1ncccc1-c1cnn2ccc(N3CCN(C(=O)OC(C)C)CC3)nc12 | binding | – | competition with immobilised ligand | 1 µM | remaining binding | 62% |
| C#Cc1n[nH]c2c(-c3cn([C@@H](C)c4ccccc4)c(=O)[nH]c3=O)cc(F)cc12 | enzyme activity | inhibitor | – | 0.1 µM | inhibition | 1.5% |
| O=c1[nH]c2ccccc2n1C1CCN(Cc2ccc(-c3[nH]c4cc5ncnc5cc4nc3-c3ccccc3)cc2)CC1 | cell-free assay | – | – | 0.5 µM | remaining signal | 101% |
| Cn1cc(-c2cc(F)cc(N3CCn4c(cc5c4CCCC5)C3=O)c2CO)cc(Nc2ccc(N3CCN(C4COC4)CC3)cn2)c1=O | enzyme activity | inhibitor | – | 0.1 µM | inhibition | 1% |
| Cc1nn(C)cc1-c1nc2c(N3CCN(Cc4ccc(Cl)cc4)CC3)c(Cl)cnc2[nH]1 | binding | – | competition with immobilised ligand | 1 µM | remaining binding | 67% |
